{"source": "ChEMBL document CHEMBL1143914", "about": "“Synthesis and cytotoxic activity of diosgenyl saponin analogues” (Bioorg Med Chem, 2008)", "assay_type_in_all_cases": "functional, cell-based", "key": {"[1]": {"system": "SK-N-SH", "experiment": "Cytotoxicity against human SK-N-SH cells after 72 hrs by MTT assay", "outline": "(§1)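 Cells grown in DMEM with 10% FBS at 37 °C, 5% CO2. 2000 cells per well in 96-well plates, allowed to adhere. Compounds were dissolved in DMSO, diluted in medium and added at 0–30 µM, 8 wells per concentration, for 72 h. MTT at 0.5 mg/mL for 4 h, then DMSO solubilization and absorbance at 490 nm. IC50 from concentration plots; at least 2 independent assays.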"}, "[2]": {"system": "MCF7", "experiment": "Cytotoxicity against human MCF7 cells after 72 hrs by MTT assay", "conditions": "MCF7, 72 h", "outline": "as §1"}, "[3]": {"system": "HeLa", "experiment": "Cytotoxicity against human HeLa cells after 72 hrs by MTT assay", "outline": "as §1"}, "[4]": {"system": "SK-N-SH", "experiment": "Cell cycle arrest in human SK-N-SH cells assessed as G1 phase accumulation"}, "[5]": {"system": "MCF7", "experiment": "Cell cycle arrest in human MCF7 cells assessed as G2 phase accumulation"}}, "note": "The source made the active and inactive calls. The rule behind the calls is not given here.", "data": [{"compound": "C[C@@H]1CC[C@@]2(OC1)O[C@H]1C[C@H]3[C@@H]4CC=C5C[C@@H](O[C@@H]6O[C@H](CO)[C@@H](O)[C@H](O)[C@H]6NC(=O)CCC(=O)O)CC[C@]5(C)[C@H]4CC[C@]3(C)[C@H]1[C@@H]2C", "values": [{"measurement": "IC50", "setting": "[1]", "result": 14.1, "unit": "µM"}, {"measurement": "IC50", "setting": "[2]", "result": 22, "unit": "µM"}, {"measurement": "IC50", "setting": "[3]", "result": 13.9, "unit": "µM"}]}, {"compound": "C[C@@H]1CC[C@@]2(OC1)O[C@H]1C[C@H]3[C@@H]4CC=C5C[C@@H](O[C@@H]6O[C@H](CO)[C@@H](O)[C@H](O)[C@H]6NC(=O)CCCCC6CCSS6)CC[C@]5(C)[C@H]4CC[C@]3(C)[C@H]1[C@@H]2C", "note": "(stereo partly drawn) [ALPHA LIPOYL]", "values": [{"measurement": "IC50", "setting": "[1]", "result": 4.8, "unit": "µM"}, {"measurement": "IC50", "setting": "[2]", "result": 6.9, "unit": "µM"}, {"measurement": "IC50", "setting": "[3]", "result": 7.3, "unit": "µM"}]}, {"compound": "C[C@@H]1CC[C@@]2(OC1)O[C@H]1C[C@H]3[C@@H]4CC=C5C[C@@H](O[C@H]6O[C@@H](CO)[C@H](O)[C@@H](O)[C@@H]6NC(=O)CCCCC(=O)N[C@H]6[C@H](O[C@H]7CC[C@@]8(C)C(=CC[C@H]9[C@@H]%10C[C@@H]%11O[C@]%12(CC[C@@H](C)CO%12)[C@@H](C)[C@@H]%11[C@@]%10(C)CC[C@@H]98)C7)O[C@H](CO)[C@@H](O)[C@@H]6O)CC[C@]5(C)[C@H]4CC[C@]3(C)[C@H]1[C@@H]2C", "values": [{"measurement": "IC50", "setting": "[1]", "result": 19.5, "unit": "µM"}, {"measurement": "IC50", "setting": "[2]", "result": 19.2, "unit": "µM"}, {"measurement": "IC50", "setting": "[3]", "result": "> 20", "unit": "µM"}]}, {"compound": "CC(=O)N[C@@H](C)C(=O)N[C@H]1[C@H](O[C@H]2CC[C@@]3(C)C(=CC[C@H]4[C@@H]5C[C@@H]6O[C@]7(CC[C@@H](C)CO7)[C@@H](C)[C@@H]6[C@@]5(C)CC[C@@H]43)C2)O[C@H](CO)[C@@H](O)[C@@H]1O", "values": [{"measurement": "IC50", "setting": "[1]", "result": 15.3, "unit": "µM"}, {"measurement": "IC50", "setting": "[2]", "result": 11, "unit": "µM"}, {"measurement": "IC50", "setting": "[3]", "result": 20, "unit": "µM"}]}, {"compound": "CC(=O)N[C@H]1[C@H](O[C@H]2CC[C@@]3(C)C(=CC[C@H]4[C@@H]5C[C@@H]6O[C@]7(CC[C@@H](C)CO7)[C@@H](C)[C@@H]6[C@@]5(C)CC[C@@H]43)C2)O[C@H](CO)[C@@H](O)[C@@H]1O", "values": [{"measurement": "IC50", "setting": "[1]", "result": 11.6, "unit": "µM"}, {"measurement": "IC50", "setting": "[2]", "result": 18.3, "unit": "µM"}, {"measurement": "IC50", "setting": "[3]", "result": 21.5, "unit": "µM"}]}, {"compound": "C[C@@H]1CC[C@@]2(OC1)O[C@H]1C[C@H]3[C@@H]4CC=C5C[C@@H](O[C@@H]6O[C@H](CO)[C@@H](O)[C@H](O)[C@H]6NC(=O)CCCCC(=O)O)CC[C@]5(C)[C@H]4CC[C@]3(C)[C@H]1[C@@H]2C", "values": [{"measurement": "IC50", "setting": "[1]", "result": 16.3, "unit": "µM"}, {"measurement": "IC50", "setting": "[2]", "result": 11.3, "unit": "µM"}, {"measurement": "IC50", "setting": "[3]", "result": "> 20", "unit": "µM"}]}, {"compound": "C[C@@H]1CC[C@@]2(OC1)O[C@H]1C[C@H]3[C@@H]4CC=C5C[C@@H](O[C@@H]6O[C@H](CO)[C@@H](O)[C@H](O)[C@H]6NC(=O)c6ccccc6)CC[C@]5(C)[C@H]4CC[C@]3(C)[C@H]1[C@@H]2C", "values": [{"measurement": "IC50", "setting": "[1]", "result": 14.9, "unit": "µM"}, {"measurement": "IC50", "setting": "[2]", "result": 19.4, "unit": "µM"}, {"measurement": "IC50", "setting": "[3]", "result": 18, "unit": "µM"}, {"measurement": "Activity", "setting": "[4]", "result": "Active"}, {"measurement": "Activity", "setting": "[5]", "result": "Active"}]}]}
